Measurements collected from several papers.
Protocols differ between the studies behind these lines.
Target: Acetylcholinesterase (ACHE, Homo sapiens, UniProt P22303)
Mode: inhibitor

Structure (SMILES)	assay	IC50 [µM]
O=C(NCCN1CCCCC1)c1cccc([N+](=O)[O-])c1	enzyme activity, Ellman	2
CNC(=O)c1ccc(-c2cnn3ccc(C(=O)N(C)c4ccc(Cl)c(C(=O)O)c4)cc23)cc1	cell-free assay	> 30
C#CCN(C)CCCCOc1cccc(CN(C)c2c3c(nc4ccccc24)CCCC3)c1	enzyme activity, Ellman	6.09
Cn1cc(-c2cc(C(=O)NN=Cc3ccccc3F)no2)c2ccccc21	enzyme activity	> 100
O=[N+]([O-])c1c[nH]c(-c2n[nH]c(=S)n2/N=C/c2ccc(Br)c(Br)c2)c1	enzyme activity, Ellman	27.1
Cn1cc(-c2cc(C(=O)NN=Cc3cccc(Br)c3)no2)c2ccccc21	enzyme activity	> 100
O=[N+]([O-])c1c[nH]c(-c2n[nH]c(=S)n2/N=C/c2ccc(F)cc2)c1	enzyme activity, Ellman	8.2
C#CCN(C)CCCCOCc1ccc(CN(C)c2c3c(nc4ccc(C)cc24)CCCC3)cc1	enzyme activity, Ellman	16.2
COc1ccccc1C=NNC(=O)c1cc(-c2cn(C)c3ccccc23)on1	enzyme activity	34.2
C#CCN(C)CCCCCCCCOc1cccc(CN(C)c2c3c(nc4ccccc24)CCCC3)c1	enzyme activity, Ellman	4.33
COc1ccc(S(=O)(=O)Oc2cccc(C=NNC(=O)c3ccc(F)cc3)c2)cc1	enzyme activity, Ellman	0.0895
O=[N+]([O-])c1c[nH]c(-c2n[nH]c(=S)n2/N=C/c2cc(Cl)cc(Cl)c2)c1	enzyme activity, Ellman	13.6
COc1ccccc1C(=O)NCCN1CCCCC1	enzyme activity, Ellman	4.7
Cn1cc(-c2cc(C(=O)NN=Cc3ccncc3)no2)c2ccccc21	enzyme activity	> 100
C#CCN(C)CCCCOCc1ccc(CN(C)c2c3c(nc4ccccc24)CCCC3)cc1	enzyme activity, Ellman	2.36
O=[N+]([O-])c1c[nH]c(-c2n[nH]c(=S)n2/N=C/c2ccc(Br)c(Cl)c2)c1	enzyme activity, Ellman	22.9

Structure (SMILES)	assay	IC50 [µM]
COc1ccc(OC)c(C=NNC(=O)c2cc(-c3cn(C)c4ccccc34)on2)c1	enzyme activity	> 100
C#CCN(C)CCCOc1cccc(CN(C)c2c3c(nc4ccccc24)CCCC3)c1	enzyme activity, Ellman	2.82
COc1ccc(S(=O)(=O)Oc2ccc3ccccc3c2C=NNC(=O)c2ccc(F)cc2)cc1	enzyme activity, Ellman	0.114
COc1cccc(C(=O)NCCN2CCCCC2)c1	enzyme activity, Ellman	5.2
C#CCN(C)CCCCCCOc1cccc(CN(C)c2c3c(nc4ccccc24)CCCC3)c1	enzyme activity, Ellman	1.16
Cn1cc(-c2cc(C(=O)NN=Cc3ccccc3O)no2)c2ccccc21	enzyme activity	> 100
O=[N+]([O-])c1c[nH]c(-c2n[nH]c(=S)n2/N=C/c2ccc(Oc3ccccc3)cc2)c1	enzyme activity, Ellman	19.3
O=C(NCCN1CCCCC1)c1cccc(Cl)c1	enzyme activity, Ellman	0.63
COc1ccc(S(=O)(=O)Oc2ccc(C=NNC(=O)c3ccc(F)cc3)cc2OC)cc1	enzyme activity, Ellman	0.0614
O=[N+]([O-])c1c[nH]c(-c2n[nH]c(=S)n2/N=C/c2ccc(F)c(O)c2)c1	enzyme activity, Ellman	9.2
O=C(NCCN1CCCCC1)c1ccc(Cl)cc1	enzyme activity, Ellman	46
O=[N+]([O-])c1c[nH]c(-c2n[nH]c(=S)n2/N=C/c2ccc(Cl)c([N+](=O)[O-])c2)c1	enzyme activity, Ellman	13.2
C#CCN(C)CCOc1cccc(CN(C)c2c3c(nc4ccccc24)CCCC3)c1	enzyme activity, Ellman	4.21
O=[N+]([O-])c1c[nH]c(-c2n[nH]c(=S)n2/N=C/c2ccc(C(F)(F)F)cc2)c1	enzyme activity, Ellman	5.1
O=C(NCCN1CCCCC1)c1ccccc1Cl	enzyme activity, Ellman	0.09
